Experiment [1] concerns the target T1, Glycogen synthase kinase-3 (Homo sapiens, UniProt P49840+P49841). As to the kind of experiment: Maximal glycogen synthesis in rat L6 skeletal muscle cells in response to 1 uM insulin. The format is functional, cell-based. An outline of the steps:
(§1)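 Rat L6 muscle cells, with glycogen synthesis tracked as 14C-glucose incorporated into glycogen. Maximum glycogen produced by the compound is expressed as a percentage of the maximum produced by 1 µM insulin.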

Another experiment has as its system MDCK. Kind of experiment: Cell permeation in MDCK cells. Type of experiment: functional, Canis lupus familiaris.
The target of experiment [2] is T1, Glycogen synthase kinase-3. Kind of experiment: Stimulation of glycogen synthesis in rat skeletal muscle L6 cells.
The target in experiment [3] is T1, Glycogen synthase kinase-3. As to the kind of experiment: Inhibition of glycogen synthase kinase-3 (GSK3-beta). The format is protein assay. The essentials:
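GSK-3β (20 nM final) in HEPES pH 7.2 with 10 mM MgCl2, 0.1 mg/mL BSA, 1 mM DTT, 0.3 mg/mL heparin. Substrate 2.8 µM biotinylated phospho-primed GS peptide, with 2.5 µM ATP plus [γ-33P]-ATP. Stopped after 40 min with EDTA. Streptavidin SPA beads added and counted. Reported as pIC50.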

The target in experiment [4] is T1, Glycogen synthase kinase-3. Kind of experiment: Maximal glycogen synthesis in rat L6 skeletal muscle cells in response to 1 uM insulin (inactive). The format is functional, cell-based. The essentials:
as §1

By EC50 is commonly meant the concentration at which the effect is half-maximal. Read a high EC50 as weaker potency.

Activity calls are given as the source filed them. The calls are words filed in the database; no cut-off is given here.

T1 sequence (P49840 whole entry, looked up): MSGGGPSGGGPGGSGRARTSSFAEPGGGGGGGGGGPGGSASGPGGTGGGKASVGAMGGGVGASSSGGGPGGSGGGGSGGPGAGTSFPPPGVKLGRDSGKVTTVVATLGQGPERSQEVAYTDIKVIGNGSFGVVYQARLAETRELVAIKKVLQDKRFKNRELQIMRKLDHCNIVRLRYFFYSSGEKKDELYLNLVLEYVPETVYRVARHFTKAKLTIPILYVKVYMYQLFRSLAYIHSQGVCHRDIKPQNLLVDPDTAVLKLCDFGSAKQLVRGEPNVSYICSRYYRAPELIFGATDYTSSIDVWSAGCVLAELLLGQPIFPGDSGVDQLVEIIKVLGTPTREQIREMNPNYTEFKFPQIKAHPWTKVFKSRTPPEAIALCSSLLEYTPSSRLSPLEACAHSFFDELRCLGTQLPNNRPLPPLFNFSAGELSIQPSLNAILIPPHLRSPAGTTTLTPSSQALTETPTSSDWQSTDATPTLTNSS
T1 sequence (P49841 whole entry, looked up): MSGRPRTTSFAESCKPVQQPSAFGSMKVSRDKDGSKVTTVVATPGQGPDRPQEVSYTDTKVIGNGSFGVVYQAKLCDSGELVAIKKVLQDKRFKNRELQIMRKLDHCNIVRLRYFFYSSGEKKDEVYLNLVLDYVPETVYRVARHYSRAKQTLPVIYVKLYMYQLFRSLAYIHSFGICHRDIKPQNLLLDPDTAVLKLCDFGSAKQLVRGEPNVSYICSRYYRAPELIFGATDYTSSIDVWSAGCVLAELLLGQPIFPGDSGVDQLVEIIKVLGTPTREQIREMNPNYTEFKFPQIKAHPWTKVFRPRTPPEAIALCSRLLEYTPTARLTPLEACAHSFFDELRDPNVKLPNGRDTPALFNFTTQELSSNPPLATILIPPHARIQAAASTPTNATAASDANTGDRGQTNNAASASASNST

The molecule `COc1cccc(-n2ncc3c(N/N=C/c4ccncc4)ncnc32)c1` [GW784752X] registered a Max in experiment [1] of 37%. The same molecule gave a Cell permeation in the experiment on MDCK of 12.7 ×10⁻⁶ cm/s. Besides, the concentration giving a half-maximal response (EC50) in experiment [2] came out at 220 nM.
Molecule `CN(C)CCNC(=O)c1ccc(/C=N/Nc2ncnc3c2cnn3-c2cccc3[nH]cnc23)cc1` [PYRAZOLOPYRIMIDINE 1] had a Max in experiment [1] of 76%. In the experiment on MDCK, this molecule gave a Cell permeation of 1.5 ×10⁻⁶ cm/s. For the same molecule, the “Log IC50” value in experiment [3] was -8.8. The molecule also returned a concentration giving a half-maximal response (EC50) in experiment [2] of 2330 nM.
In turn, `Fc1ccc(/C=N/Nc2ncnc3c2cnn3-c2ccccc2)cc1` showed a Cell permeation in the experiment on MDCK of 0.5 ×10⁻⁶ cm/s. In addition, the “Log IC50” value in experiment [3] is reported as -6.2.
`C(=N\Nc1ncnc2c1cnn2-c1ccccc1)/c1ccncc1`: the Max in experiment [1] was determined as 48%. Moreover, the Cell permeation with MDCK stood at 9.9 ×10⁻⁶ cm/s. Besides, the “Log IC50” value in experiment [3] was -7. In addition, the 50% effective concentration (EC50) in experiment [2] was 1220 nM.
For the molecule `O=C(O)c1ccc(/C=N/Nc2ncnc3c2cnn3-c2cccc3[nH]cnc23)cc1`, in experiment [1], the Max is 42%. In addition, the Cell permeation with MDCK was 1.7 ×10⁻⁶ cm/s. In experiment [3], the “Log IC50” value is on record as -8.3. Further, in experiment [2], the EC50 was 2730 nM.
Regarding `COc1cccc(-n2ncc3c(N/N=C/c4ccc(C(=O)NCCN(C)C)cc4)ncnc32)c1`, in experiment [1], the Max was found to be 26%. This molecule had a Cell permeation in the experiment on MDCK of 1.5 ×10⁻⁶ cm/s. Also, the “Log IC50” value in experiment [3] is given as -7.8. Further, in experiment [2], the EC50 was 4000 nM.
Molecule `C(=N\Nc1ncnc2c1cnn2-c1cccc2[nH]cnc12)/c1ccncc1` came in with a Max in experiment [1] of 45%. In the experiment on MDCK, this molecule had a Cell permeation of 21.2 ×10⁻⁶ cm/s. The “Log IC50” value in experiment [3] is listed as -8.4. The molecule further gave an EC50 in experiment [2] of 110 nM.
`CN(C)CCNC(=O)c1ccc(/C=N/Nc2ncnc3c2cnn3-c2ccccc2)cc1` displayed a Cell permeation with MDCK of 9.8 ×10⁻⁶ cm/s. Besides, the “Log IC50” value in experiment [3] was -7.7.
Regarding `COc1cccc(-n2ncc3c(N/N=C/c4ccc(F)cc4)ncnc32)c1` [GW817396X], the Max result in experiment [4] is “inactive”. The same molecule displayed a Cell permeation in the experiment on MDCK of 0.5 ×10⁻⁶ cm/s. Further, the “Log IC50” value in experiment [3] is reported as -8.1.
On to `COc1cccc(-n2ncc3c(N/N=C/c4ccc(C(=O)O)cc4)ncnc32)c1`, for which, in experiment [1], the Max stood at 46%. The molecule further displayed a Cell permeation in the experiment on MDCK of 6.5 ×10⁻⁶ cm/s. Besides, the “Log IC50” value in experiment [3] is -7.5. In experiment [2], this molecule had a half-maximal effective concentration (EC50) of 1880 nM.
In turn, `CS(=O)(=O)c1ccc(/C=N/Nc2ncnc3c2cnn3-c2cccc3[nH]cnc23)cc1` showed a Max in experiment [1] of 54%. Besides, in the experiment with MDCK, the Cell permeation worked out at 6.1 ×10⁻⁶ cm/s. In addition, in experiment [3], the “Log IC50” value was -8.3. The concentration for a half-maximal effect (EC50) in experiment [2] came out at 240 nM.
With `Fc1ccc(/C=N/Nc2ncnc3c2cnn3-c2cccc3[nH]cnc23)cc1`, the Max in experiment [1] was determined as 57%. The molecule also came in with a Cell permeation in the experiment on MDCK of 9.2 ×10⁻⁶ cm/s. Also, the “Log IC50” value in experiment [3] was -8.2. The molecule also showed an EC50 in experiment [2] of 230 nM.
In experiment [1], `COc1cccc(-n2ncc3c(N/N=C/c4ccc(S(C)(=O)=O)cc4)ncnc32)c1` [PYRAZOLOPYRIMIDINE 2] returned a Max of 19%. This molecule gave a Cell permeation in the experiment with MDCK of 16.8 ×10⁻⁶ cm/s. Further, the “Log IC50” value in experiment [3] is given as -8.6. For the same molecule, the concentration giving a half-maximal response (EC50) in experiment [2] is 310 nM.

Source of the values: ChEMBL document CHEMBL1147547, “Novel GSK-3 inhibitors with improved cellular activity” (Bioorg Med Chem Lett, 2004).
